# How the values were obtained:
# [1] = biological target: T1, Nicotinic acetylcholine receptor alpha 5 subunit (Musca domestica, UniProt A9XFY4); test: Displacement of [3H]IMI from Musca domestica (house fly) brain nicotinic acetylcholine receptor
# T1 sequence (A9XFY4 whole entry): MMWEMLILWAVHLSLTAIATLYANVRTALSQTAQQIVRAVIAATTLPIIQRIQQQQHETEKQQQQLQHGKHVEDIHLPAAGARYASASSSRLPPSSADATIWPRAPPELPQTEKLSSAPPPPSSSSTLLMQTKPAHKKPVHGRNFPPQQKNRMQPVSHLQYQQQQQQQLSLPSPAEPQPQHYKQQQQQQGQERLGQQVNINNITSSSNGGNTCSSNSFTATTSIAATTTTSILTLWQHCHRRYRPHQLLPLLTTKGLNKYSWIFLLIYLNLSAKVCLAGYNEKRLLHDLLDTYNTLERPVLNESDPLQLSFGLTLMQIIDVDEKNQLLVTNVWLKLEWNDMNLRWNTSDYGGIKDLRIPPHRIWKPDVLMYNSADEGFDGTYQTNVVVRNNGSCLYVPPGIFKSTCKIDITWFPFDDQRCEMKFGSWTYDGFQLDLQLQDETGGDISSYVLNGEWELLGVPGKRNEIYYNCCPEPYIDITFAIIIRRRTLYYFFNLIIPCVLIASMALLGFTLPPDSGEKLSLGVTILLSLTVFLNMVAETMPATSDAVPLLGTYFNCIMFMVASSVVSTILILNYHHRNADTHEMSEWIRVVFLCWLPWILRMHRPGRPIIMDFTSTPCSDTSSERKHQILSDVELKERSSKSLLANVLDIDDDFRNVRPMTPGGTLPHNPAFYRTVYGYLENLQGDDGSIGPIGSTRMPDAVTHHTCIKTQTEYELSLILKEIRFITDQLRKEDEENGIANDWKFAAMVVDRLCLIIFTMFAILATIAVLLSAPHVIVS
# Outline: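 Native housefly (Musca domestica) brain nAChR preparation with [3H]IMI radioligand at 5 nM (Kd 5.4 nM). IC50 is the molar concentration inhibiting 50% of specific [3H]IMI binding, fitted by iterative nonlinear least-squares regression. Ki derived as IC50/(1 + [L]/Kd).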
# [2] = test system: Musca domestica; test: Insecticidal activity against Musca domestica (house fly) measured after intrathoracic compound injection in presence of cytochrome P450 inhibitor O-propyl O-(2-propynyl) phenylphosphonate; type: functional
# Outline: (§1)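 Houseflies were first pretreated with the P450 inhibitor O-propyl O-(2-propynyl) phenylphosphonate, then dosed by intrathoracic injection. Lethality was scored 24 h after administration, and the 50% lethal dose was determined.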
# [3] = test system: Musca domestica; test: Insecticidal activity against Musca domestica (house fly) assessed as mortality at LD50 concentration intrathoracic injection in presence of cytochrome P450 inhibitor O-propyl O-(2-propynyl) phenylphosphonate; type: functional; outline: as §1
Structure (SMILES),Ki [1],LD50 [2],mortality [3]
O=C(/N=C1/N(CCCCCCCCN2CCN(Cc3ccc(Cl)nc3)/C2=N\C(=O)C(F)(F)F)CCN1Cc1ccc(Cl)nc1)C(F)(F)F,26000 nM,> 1 mg/kg,0%
O=C(/N=C1/N(CCCCCCCN2CCN(Cc3ccc(Cl)nc3)/C2=N/C(=O)C(F)(F)F)CCN1Cc1ccc(Cl)nc1)C(F)(F)F,2900 nM,> 1 mg/kg,0%
O=C(/N=C1/N(CCCCCCN2CCN(Cc3ccc(Cl)nc3)/C2=N/C(=O)C(F)(F)F)CCN1Cc1ccc(Cl)nc1)C(F)(F)F,26000 nM,> 1 mg/kg,0%
CC(C)(CCN1CCN(Cc2ccc(Cl)nc2)/C1=N\[N+](=O)[O-])CCN1CCN(Cc2ccc(Cl)nc2)/C1=N\[N+](=O)[O-],1460 nM,> 1 mg/kg,0%
O=C(CN1CCN(Cc2ccc(Cl)nc2)/C1=N\[N+](=O)[O-])OCCOC(=O)CN1CCN(Cc2ccc(Cl)nc2)/C1=N\[N+](=O)[O-],1550 nM,> 1 mg/kg,0%
O=[N+]([O-])/N=C1/N(CCCOCCCN2CCN(Cc3ccc(Cl)nc3)/C2=N\[N+](=O)[O-])CCN1Cc1ccc(Cl)nc1,2660 nM,> 1 mg/kg,0%
O=[N+]([O-])/N=C1/N(CCOCCN2CCN(Cc3ccc(Cl)nc3)/C2=N\[N+](=O)[O-])CCN1Cc1ccc(Cl)nc1,530 nM,> 1 mg/kg,0%
O=[N+]([O-])/N=C1\N(Cc2ccc(Cl)nc2)CCN1Cc1ccc(CN2CCN(Cc3ccc(Cl)nc3)/C2=N\[N+](=O)[O-])s1,150 nM,1 mg/kg,
O=[N+]([O-])/N=C1\N(Cc2ccc(Cl)nc2)CCN1Cc1ccc(CN2CCN(Cc3ccc(Cl)nc3)/C2=N\[N+](=O)[O-])o1,30 nM,0.14 mg/kg,
O=[N+]([O-])/N=C1\N(Cc2ccc(Cl)nc2)CCN1Cc1cncc(CN2CCN(Cc3ccc(Cl)nc3)/C2=N\[N+](=O)[O-])c1,2300 nM,> 1 mg/kg,10%
O=[N+]([O-])/N=C1\N(Cc2ccc(Cl)nc2)CCN1Cc1cccc(CN2CCN(Cc3ccc(Cl)nc3)/C2=N\[N+](=O)[O-])n1,5200 nM,> 1 mg/kg,0%
O=[N+]([O-])/N=C1\N(Cc2ccc(Cl)nc2)CCN1Cc1ccccc1-c1ccccc1CN1CCN(Cc2ccc(Cl)nc2)/C1=N\[N+](=O)[O-],800 nM,> 1 mg/kg,10%
O=[N+]([O-])/N=C1/N(Cc2ccc(Cc3ccc(CN4CCN(Cc5ccc(Cl)nc5)/C4=N\[N+](=O)[O-])cc3)cc2)CCN1Cc1ccc(Cl)nc1,17000 nM,> 1 mg/kg,0%
O=[N+]([O-])/N=C1\N(Cc2ccc(Cl)nc2)CCN1Cc1cccc(CN2CCN(Cc3ccc(Cl)nc3)/C2=N\[N+](=O)[O-])c1,2770 nM,> 1 mg/kg,0%
O=C(/N=C1/N(CCCCCN2CCN(Cc3ccc(Cl)nc3)/C2=N/C(=O)C(F)(F)F)CCN1Cc1ccc(Cl)nc1)C(F)(F)F,16000 nM,> 1 mg/kg,0%
O=[N+]([O-])/N=C1/N(Cc2ccc(CN3CCN(Cc4ccc(Cl)nc4)/C3=N\[N+](=O)[O-])cc2)CCN1Cc1ccc(Cl)nc1,2270 nM,> 1 mg/kg,0%
O=[N+]([O-])NC1=NCCN1Cc1ccc(Cl)nc1 [IMIDACLOPRID],4.6 nM,0.03 mg/kg,

# From ChEMBL document CHEMBL3045298, “Furan-2,5-dimethylene-tethered bis-imidacloprid insecticide conferring high potency” (J Agric Food Chem, 2010)
